# Data taken from PMC3304490 (Biochemical Journal, 2012).
# “And” between values parts separate entries of the source, which are not always exact repeats. Equal entries are not always repeated. Where two headings read alike, the source gives them in different places.
# Columns and labels:
# [1] = cited from earlier work
# [2] = target: CR8 (DxDxD) domain of LRP (Homo sapiens, UniProt Q07954); experiment: Tryptophan fluorescence titration of amino acid ligands with CR8 domain; assay type: binding; settings: for fold weaker Kd than lysine methyl ester: pH 5.5, I=0.02; for slope of Debye–Hückel plot (−zA×zB): ionic-strength-dependence of binding; for ΔG^u: unitary free energy
# [3] = tested on: cluster II CR domains of LRP; experiment: Fluorescence titrations, summary statements across several CR domains; assay type: binding
# Outline: (§1)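 Each CR domain (1–3 μM) was titrated at 298 K in buffer with 1 mM Ca2+ and 0.1% PEG 8000: 20 mM Mes at pH 5.5 or 20 mM Tris/HCl at pH 7.4, with NaCl set to the target ionic strength. Tryptophan emission (λex 280 nm) was read at the wavelength of maximal change and averaged over 120 s, with blank and dilution correction. Kd came from a non-linear single-site fit, using the protonated ligand fraction.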
# [4] = target: CR5 (DxDDD) domain of LRP (Homo sapiens, UniProt Q07954); experiment: Tryptophan fluorescence titration of amino acid ligands with CR5 domain; assay type: binding; settings: for ΔG^u: unitary free energy
# Outline: as §1
# [5] = target: CR3 (DxDxD) domain of LRP (Homo sapiens, UniProt Q07954); experiment: Tryptophan fluorescence titration of amino acid ligands with CR3 domain; assay type: binding; settings: for ΔG^u: unitary free energy
# Outline: as §1
# [6] = pKa values used for correction of ligand concentration; assay type: physicochemical; settings: pH 5.5
# [7] = target: D1085A (DxxxD) CR8 variant (Homo sapiens, UniProt Q07954, D1085A); experiment: Tryptophan fluorescence titration of amino acid ligands with CR8 variant D1085A; assay type: binding; settings: for Kd: I=0.02, pH 5.5, 298 K; for ΔG^u: unitary free energy
# Outline: as §1
# [8] = CR3, CR5 and CR8, I=0.02, both pH values
# [9] = physiological ionic strength, binding favoured at pH 7.4
# [10] = irrespective of ionic strength or pH, results not shown
# [11] = Table 3, pH 7.4, ionic strength not given
# Chain of CR3 (DxDxD) domain of LRP (Q07954 852-892 limits assumed): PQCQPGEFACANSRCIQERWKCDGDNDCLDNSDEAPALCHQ
# Chain of D1085A (DxxxD) CR8 variant (Q07954 1060-1099 D1085A limits assumed): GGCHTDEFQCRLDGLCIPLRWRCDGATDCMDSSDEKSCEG
# Chain of CR8 (DxDxD) domain of LRP (Q07954 1060-1099 limits assumed): as the sequence (Q07954 1060-1099 D1085A limits assumed) above, with A26D counted along it
# Chain of CR5 (DxDDD) domain of LRP (Q07954 934-973 limits assumed): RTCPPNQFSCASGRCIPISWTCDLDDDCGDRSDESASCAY
compound,measurement,setting,value
COC(=O)[C@@H](N)Cc1c[nH]cn1 [Histidine methyl ester],pKa,[1]; side chain (imidazole),5.33
same,ΔG°,"[2]; Table 3, pH 5.5",-4.83 kcal/mol
same,ΔΔG° compared with lysine methyl ester,"[3]; four domains, pH 5.5 and low ionic strength",0.14 to 0.48 kcal/mol
same,ΔG°,"[4]; Table 3, pH 5.5",-4.76 kcal/mol
same,ΔG°,"[5]; Table 3, pH 5.5",-3.99 kcal/mol
same,fraction of the imidazole protonated,[6],~ 40%
same,ΔG°,"[7]; Table 3, pH 5.5",-3.18 kcal/mol
"NCCCC[C@H](N)C(=O)O [unmodified lysine, lysine]",Kd,[2],1050 µM
same,fold weaker Kd than lysine methyl ester,[2],6 fold
COC(=O)[C@@H](N)CCCCN [Lysine methyl ester],pKa,[1]; α-amino group,7.2
same,ΔG°,"[2]; 298 K, pH 7.4, I=0.17, from interpolated Kd",-4.66 kcal/mol
same,ΔG°,"[2]; I=0.02, pH 5.5",-5.14 kcal/mol
same,Kd,"[2]; I=0.02, pH 5.5, 298 K",170 ± 10 µM
same,ΔG°,"[2]; I=0.02, pH 7.4",-5.11 kcal/mol
same,ΔG°,"[2]; I=0.17, pH 5.5",-4.42 kcal/mol
same,Kd,"[2]; I=0.17, pH 5.5, 298 K",570 ± 20 µM
same,ΔG°,"[2]; I=0.17, pH 7.4",-4.71 kcal/mol
same,blue shift of CR8 tryptophan fluorescence,[2]; at saturation (Figure 2),approximately 7 nm
same,slope of Debye–Hückel plot (−zA×zB),[2]; pH 5.5,2.2
same,maximum quench of CR8 fluorescence at saturation,"[2]; pH 7.4, I=0.17, 294 K (Figure 2)",66%
same,ΔS°,"[2]; pH 7.4, I=0.17, van't Hoff analysis",29 J·K^−1·mol^−1
same,slope of Debye–Hückel plot (−zA×zB),[2]; pH 7.4,1.5 and 1.53
same,ΔG,"[2]; physiological conditions of 310 K and I=0.17, pH 7.4",-4.57 kcal/mol
same,Kd,"[2]; read-out: interpolated Kd, 298 K, pH 7.4, I=0.17, from van't Hoff plot",380 µM
same,ΔG^u,"[2]; I=0.02, pH 5.5",-7.5 kcal/mol
same,ΔG^u,"[2]; I=0.02, pH 7.4",-7.46 kcal/mol
same,ΔG^u,"[2]; I=0.17, pH 5.5",-6.79 kcal/mol
same,ΔG^u,"[2]; I=0.17, pH 7.4",-7.07 kcal/mol
same,ΔH°,"[2]; van't Hoff plot 279–310 K, pH 7.4, I=0.17",-2.56 kcal/mol
same,fold reduction in Kd compared with N^α-acetyl-lysine methyl ester,[3]; [8],5–18 fold
same,increase in ΔG° compared with N^α-acetyl-lysine methyl ester,[3]; [8],1.03 to 1.72 kcal/mol
same,ΔG°,"[4]; I=0.02, pH 5.5",-5.11 kcal/mol
same,Kd,"[4]; I=0.02, pH 5.5, 298 K",180 ± 10 µM
same,ΔG°,"[4]; I=0.02, pH 7.4",-4.85 kcal/mol
same,ΔG°,"[4]; I=0.17, pH 5.5",-4.4 kcal/mol
same,Kd,"[4]; I=0.17, pH 5.5, 298 K",600 ± 40 µM
same,ΔG°,"[4]; I=0.17, pH 7.4",-4.64 kcal/mol
same,ΔG^u,"[4]; I=0.02, pH 5.5",-7.46 kcal/mol
same,ΔG^u,"[4]; I=0.02, pH 7.4",-7.22 kcal/mol
same,ΔG^u,"[4]; I=0.17, pH 5.5",-6.76 kcal/mol
same,ΔG^u,"[4]; I=0.17, pH 7.4",-7 kcal/mol
same,ΔG°,"[5]; I=0.02, pH 5.5",-4.47 kcal/mol
same,Kd,"[5]; I=0.02, pH 5.5, 298 K",530 ± 50 µM
same,ΔG°,"[5]; I=0.02, pH 7.4",-4.97 kcal/mol
same,ΔG°,"[5]; I=0.17, pH 5.5",-3.99 kcal/mol
same,Kd,"[5]; I=0.17, pH 5.5, 298 K",1190 ± 110 µM
same,ΔG°,"[5]; I=0.17, pH 7.4",-4.68 kcal/mol
same,difference in ΔG° between pH 5.5 and 7.4,[5]; [9],2.9 kJ/mol
same,ΔG^u,"[5]; I=0.02, pH 5.5",-6.84 kcal/mol
same,ΔG^u,"[5]; I=0.02, pH 7.4",-7.34 kcal/mol
same,ΔG^u,"[5]; I=0.17, pH 5.5",-6.36 kcal/mol
same,ΔG^u,"[5]; I=0.17, pH 7.4",-7.05 kcal/mol
same,"Kd of D1085A, fold higher than for N^α-acetyl-lysine methyl ester",[7],~ 3 fold
same,ΔG°,"[7]; I=0.02, pH 5.5",-3.32 kcal/mol
same,Kd,[7],3700 ± 130 µM
same,ΔG°,"[7]; I=0.02, pH 7.4",-3.27 kcal/mol
same,fold decrease of Kd compared with N^α-acetyl-lysine methyl ester,[7]; pH 5.5 and I=0.02,less than 4 fold
same,ΔG^u,"[7]; I=0.02, pH 5.5",-5.69 kcal/mol
same,ΔG^u,"[7]; I=0.02, pH 7.4",-5.64 kcal/mol
COC(=O)[C@H](C)N [Alanine methyl ester],Kd,[2],4900 ± 250 µM
same,ΔG°,"[2]; Table 3, pH 5.5",-3.15 kcal/mol
same,fold weaker Kd than lysine methyl ester,[2],28 fold
same,ΔΔG° compared with lysine methyl ester,[3]; CR5 and CR8,1.86 to 1.98 kcal/mol
same,Kd,[4],4100 ± 240 µM
same,ΔG°,"[4]; Table 3, pH 5.5",-3.25 kcal/mol
same,fold weaker Kd than lysine methyl ester,[4]; pH 5.5,23 fold
COC(=O)[C@H](CCCCN)NC(C)=O [N^α-acetyl-lysine methyl ester],ΔG°,"[2]; I=0.02, pH 5.5",-3.42 kcal/mol
same,Kd,"[2]; I=0.02, pH 5.5, 298 K",3100 ± 440 µM
same,ΔG°,"[2]; I=0.02, pH 7.4",-3.75 kcal/mol
same,ΔG°,"[2]; I=0.17, pH 5.5",-3.51 kcal/mol
same,Kd,"[2]; I=0.17, pH 5.5, 298 K",2600 ± 280 µM
same,ΔG°,"[2]; I=0.17, pH 7.4",-3.42 kcal/mol
same,range of ΔG° values,"[3]; CR3, CR5 and CR8, two ionic strengths, pH 5.5 and 7.4",-3.8 to -3.42 kcal/mol
same,ΔG°,"[4]; I=0.02, pH 5.5",-3.75 kcal/mol
same,Kd,"[4]; I=0.02, pH 5.5, 298 K",1800 ± 160 µM
same,ΔG°,"[4]; I=0.02, pH 7.4",-3.8 kcal/mol
same,ΔG°,"[4]; I=0.17, pH 5.5",-3.59 kcal/mol
same,Kd,"[4]; I=0.17, pH 5.5, 298 K",2300 ± 490 µM
same,ΔG°,"[4]; I=0.17, pH 7.4",-3.54 kcal/mol
same,ΔG°,"[5]; I=0.02, pH 5.5",-3.47 kcal/mol
same,Kd,"[5]; I=0.02, pH 5.5, 298 K",2900 ± 120 µM
same,ΔG°,"[5]; I=0.02, pH 7.4",-3.7 kcal/mol
same,ΔG°,"[5]; I=0.17, pH 5.5",-3.47 kcal/mol
same,Kd,"[5]; I=0.17, pH 5.5, 298 K",2900 ± 280 µM
same,ΔG°,"[5]; I=0.17, pH 7.4",-3.56 kcal/mol
same,ΔG°,"[7]; I=0.02, pH 5.5",-2.58 kcal/mol
same,Kd,[7],12800 ± 2000 µM
same,ΔG°,"[7]; I=0.02, pH 7.4",-2.58 kcal/mol
same,loss of binding energy for D1085A,[7]; compared with domains with central aspartate,0.837 to 1.22 kcal/mol
COC(=O)[C@@H](N)CCCN=C(N)N [Arginine methyl ester],ΔG°,"[2]; I=0.02, pH 5.5",-5.02 kcal/mol
same,Kd,"[2]; I=0.02, pH 5.5, 298 K",210 ± 10 µM
same,ΔG°,"[2]; I=0.02, pH 7.4",-4.68 kcal/mol
same,ΔG°,"[2]; I=0.17, pH 5.5",-4.23 kcal/mol
same,Kd,"[2]; I=0.17, pH 5.5, 298 K",780 ± 10 µM
same,ΔG°,"[2]; I=0.17, pH 7.4",-4.42 kcal/mol
same,ΔG^u,"[2]; I=0.02, pH 5.5",-7.39 kcal/mol
same,ΔG^u,"[2]; I=0.02, pH 7.4",-7.05 kcal/mol
same,ΔG^u,"[2]; I=0.17, pH 5.5",-6.6 kcal/mol
same,ΔG^u,"[2]; I=0.17, pH 7.4",-6.79 kcal/mol
same,ΔG°,"[4]; I=0.02, pH 5.5",-4.83 kcal/mol
same,Kd,"[4]; I=0.02, pH 5.5, 298 K",290 ± 10 µM
same,ΔG°,"[4]; I=0.02, pH 7.4",-4.42 kcal/mol
same,ΔG°,"[4]; I=0.17, pH 5.5",-4.18 kcal/mol
same,Kd,"[4]; I=0.17, pH 5.5, 298 K",840 ± 50 µM
same,ΔG°,"[4]; I=0.17, pH 7.4",-4.25 kcal/mol
same,difference in ΔG° between pH 5.5 and 7.4,[4]; [9],0.3 kJ/mol
same,ΔG^u,"[4]; I=0.02, pH 5.5",-7.19 kcal/mol
same,ΔG^u,"[4]; I=0.02, pH 7.4",-6.76 kcal/mol
same,ΔG^u,"[4]; I=0.17, pH 5.5",-6.55 kcal/mol
same,ΔG^u,"[4]; I=0.17, pH 7.4",-6.62 kcal/mol
same,ΔG°,"[5]; I=0.02, pH 5.5",-4.33 kcal/mol
same,Kd,"[5]; I=0.02, pH 5.5, 298 K",680 ± 70 µM
same,ΔG°,"[5]; I=0.02, pH 7.4",-4.25 kcal/mol
same,ΔG°,"[5]; I=0.17, pH 5.5",-3.66 kcal/mol
same,Kd,"[5]; I=0.17, pH 5.5, 298 K",2090 ± 160 µM
same,ΔG°,"[5]; I=0.17, pH 7.4",-4.23 kcal/mol
same,ΔG^u,"[5]; I=0.02, pH 5.5",-6.69 kcal/mol
same,ΔG^u,"[5]; I=0.02, pH 7.4",-6.62 kcal/mol
same,ΔG^u,"[5]; I=0.17, pH 5.5",-6.02 kcal/mol
same,ΔG^u,"[5]; I=0.17, pH 7.4",-6.6 kcal/mol
same,ΔG°,"[7]; I=0.02, pH 5.5",-3.49 kcal/mol
same,Kd,[7],2800 ± 110 µM
same,ΔG°,"[7]; I=0.02, pH 7.4",-3.13 kcal/mol
same,ΔG^u,"[7]; I=0.02, pH 5.5",-5.86 kcal/mol
same,ΔG^u,"[7]; I=0.02, pH 7.4",-5.5 kcal/mol
CCOC(=O)[C@@H](N)CCCCN [lysine ethyl ester],binding affinity compared with lysine methyl ester,[2]; [10],negligible difference
same,binding affinity compared with lysine methyl ester,[4]; [10],negligible difference
same,binding affinity compared with lysine methyl ester,[5]; [10],negligible difference
Aspartate methyl ester,ΔG°,"[2]; Table 3, pH 5.5",-1.51 kcal/mol
same,ΔG°,"[2]; Table 3, pH 7.4",-1.27 kcal/mol
same,fold weaker Kd than lysine methyl ester,[3]; Table 3 domains,65–450 fold
same,ΔΔG° compared with lysine methyl ester,[3]; Table 3 domains,2.46 to 3.63 kcal/mol
same,perturbation of CR domain tryptophan fluorescence in presence of EDTA,"[3]; titrations repeated with EDTA to remove Ca^2+, results not shown",no perturbation
same,ΔG°,"[4]; Table 3, pH 5.5",-1.67 kcal/mol
same,ΔG°,"[4]; Table 3, pH 7.4",-1.63 kcal/mol
same,Kd,[4]; [11],63000 ± 5000 µM
same,ΔG°,"[5]; Table 3, pH 5.5",-1.48 kcal/mol
same,ΔG°,"[5]; Table 3, pH 7.4",-1.6 kcal/mol
same,Kd,[5]; [11],66000 ± 11000 µM
same,fold weaker Kd of D1085A variant than of CR8,[7],~ 3 fold
same,ΔG°,"[7]; Table 3, pH 5.5",-0.86 kcal/mol
same,ΔG°,"[7]; Table 3, pH 7.4",-0.789 kcal/mol
